Assay outcomes deposited in PubChem by Broad Institute.
HSF1 activator = HSF-1 activators, primary screen, NIH3T3-HGL cells, MG132 stress, luminescence, single point; activation, % at 9 µM; 300,000 tested, 1.7% active; NIH3T3-HGL HSF-1 luciferase reporter, 8 h; 100% = twice DMSO control signal; AID 504408, 2011;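 active = mean replicate activation of at least 50% with a set share of replicates each reaching 50%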;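 note: 0% = median of the neutral control wells and 100% = twice that signal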
Glyco luc inh = increase of ERlucT glycosylation luciferase signal, primary screen, N-linked glycosylation inhibitor project, D54 ERlucT cells, luminescence, set 2; 360,000 tested, 0.23% active; D54 ERlucT glycosylation luciferase reporter, 24 h; percent of 100 nM tunicamycin response; reporter increase, % at 12.5 µM; AID 588692, 2011;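 active = mean luciferase reporter signal, scaled so untreated is 0 and the glycosylation-blocking control 100, at or above a set limit in every replicate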;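 note: luciferase carries N-glycosylation sites so blocking glycosylation raises the light; 0% = median of neutral control wells and 100% = median of 100 nM tunicamycin wells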
T cruzi inh = inhibitors of intracellular T. cruzi growth, primary screen, luminescence, NIH3T3 host cells | T. cruzi beta-gal in NIH3T3, 90 h | inhibition, % (concentration not given with the values) | 300,000 tested, 1.4% active;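 active = mean inhibition across valid replicates above about 55%, limit read from the data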;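 note: signal also drops with host cell toxicity which is not excluded here; 0% = plate median of DMSO wells and 100% = zero luminescence signal; higher percent means less beta-gal luminescence so fewer parasites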
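assay system = mouse NIH/3T3 fibroblasts infected with β-gal-expressing T. cruzi Tulahuen C4 | input = 5,000 NIH/3T3 host cells per well | buffer or medium = DMEM plus 2% FBS | timing = 3 h host attachment, then at least 90 h co-culture | measured by = GalScreen luminescence, 60 min | evaluation = luminescence reflecting intracellular parasite burden, expressed as percent inhibition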
PfHsp90 set2 = growth inhibition of PfHsp90-expressing yeast, primary screen, antimalarial PfHsp90 inhibitor project, S. cerevisiae, BacTiter-Glo luminescence, single point, set 2; BacTiter-Glo ATP, 48 h; yeast lacking PDR1 and PDR3 efflux regulators; inhibition, % at 9.4 µM; 310,000 tested, 0.32% active; AID 504621, 2011;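 active = every replicate shows inhibition above about 80%, whatever the replicate mean, limit read from the data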;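 note: 0% = DMSO neutral controls and 100% = 20 µM radicicol positive controls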
PvdQ inh = P. aeruginosa PvdQ acylase inhibitors, primary screen, biochemical, fluorescence, plate reader and imaging, single point; 340,000 tested, 0.063% active; inhibition, % at 10 µM; purified PvdQ acylase; PvdQ acylase [Pseudomonas aeruginosa LESB58]; in the data active = inhibition above about 30%, passing the limit was not always enough;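 note: 0% = vehicle neutral wells and 100% = reference inhibitor wells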
CaV13 ICDI inh = Primary screen for inhibitors of IQ motif and Ca2+-dependent inactivation inhibitor domain binding in CACNA1D, Förster resonance energy transfer in living cells, … | inhibition, % at 12.3 µM | HEK cells, CFP/YFP FRET ICDI-IQ, plate reader, 10 min; percent FRET-ratio fall versus neutral wells | 340,000 tested, 0.098% active | AID 743397;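 active = mean replicate inhibition of at least 30% and at least 1% of replicates passing that level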;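 note: 0% = median of the neutral control wells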
An asterisk follows results filed as active; . = no result given. A selection: hits, their analogues and other compounds. The true share with any hit is near 3%.

SMILES | HSF1 activator | Glyco luc inh | T cruzi inh | PfHsp90 set2 | PvdQ inh | CaV13 ICDI inh
CC1C(c2ccccc2)N(C)C(c2ccccc2)CC1(O)c1ccc(F)cc1 (stereo not given) | -2 | -4 | 58* | -5 | -11 | -6
Oc1[nH]c2ccccc2c1N=Nc1cccc(Cl)c1 | 69* | 0 | -21 | 10 | 8 | -28
Cc1ccc(-c2nc3cc(N)ccc3o2)cc1 | 4 | -15 | 3 | 2 | -6 | -4
Cc1nc(SCC(=O)c2cccs2)c2oc3ccccc3c2n1 | 51* | -4 | 11 | 7 | -11 | -5
CCOC(=O)c1[nH]c(C)c(C(=O)OCC(=O)N(Cc2ccccc2)C(C)C)c1C | . | 0 | . | 13 | -1 | -5
CC(=O)N1N=C(c2ccc(C)cc2)OC1c1ccc(Br)cc1 (stereo not given) | 57* | -1 | 2 | 3 | -1 | -3
O=C(/C=C/c1ccc(O)c(O)c1)c1ccccc1O | 92* | 6 | -17 | 37 | -10 | -11
COC(=O)N/N=C\C=C\c1ccc2c(c1)OCO2 | 19 | -1 | -11 | -5 | 8 | -7
Cc1ccc(-c2nc3ccccn3c2NCc2ccc3c(c2)OCO3)cc1 | 34 | -1 | 25 | 22 | -10 | .
Clc1ccc(-c2csc(N3CCOCC3)n2)cc1 | 53* | -1 | -13 | -33 | -8 | 5
CCOC(=O)C1CCN(S(=O)(=O)c2c(Cl)ccc3nonc23)CC1 | 197* | -21 | 64* | -11 | -8 | .
Cc1ccn(CC(=O)N2CCCC(N3CCN(c4ccc(F)cc4)CC3)C2)n1 (stereo not given) | 67* | 0 | -3 | 6 | -8 | -2
CC1CC(C)CN(C(=O)c2cc(-c3ccncc3)nc3ccccc23)C1 (stereo not given) | -34 | 1 | 3 | . | 6 | -6
Cc1nc(Nc2ccccc2)sc1-c1ccccc1 | 59* | -10 | 10 | 3 | 6 | -5
COc1ccc(Nc2ccnc3ccccc23)cc1 | -22 | -10 | 14 | 7 | 10 | 0
COc1cc2c(cc1NC(=O)CSc1ccc(C)cc1)oc1ccccc12 | 15 | 2 | 16 | 0 | -4 | -8
CCOC(=O)C1=CCN(S(=O)(=O)c2ccc(C)cc2)C1c1cccc(Br)c1 (stereo not given) | . | -1 | . | . | . | -3
Nc1[nH]c(C(=O)c2ccc(Br)cc2)c(-c2ccc(Br)cc2)c1C(=O)NCc1cccc2ccccc12 | . | . | . | . | . | -5
Cc1ccc(OCC(O)Cn2c(=N)n(CCN3CCCCC3)c3ccccc32)cc1 (stereo not given) | -10 | -2 | 73* | 9 | -12 | -5
N/C(=N\OC(=O)c1ccc2ccccc2c1)c1ccccn1 | -89 | -20 | 13 | 20 | 0 | -4
Cc1onc(-c2ccc(Cl)cc2Cl)c1-c1csc(N/N=C/c2ccccc2Cl)n1 | -18 | -6 | 62* | 2 | -20 | -21
Cc1ccc(OCc2ccc(C(=O)Nc3nccs3)o2)cc1 | 60* | 3 | -1 | 7 | 3 | -4
COc1ccc(NC(=O)n2ncc3cc(Cl)ccc32)cc1OC | 53* | 5 | -4 | -22 | -12 | -19
O=C(/C=C/c1nc2ccccc2s1)N1CCCCCC1 | 75* | -6 | 9 | 1 | -8 | -5
CC1=NN(c2ccccc2)C(=O)/C1=C/N(C)C | -1 | 0 | -1 | 3 | 2 | -4
SMILES | HSF1 activator | Glyco luc inh | T cruzi inh | PfHsp90 set2 | PvdQ inh | CaV13 ICDI inh
CC(=O)C1=C(O)C(=O)N(c2ccccn2)C1c1ccc(C)cc1 (stereo not given) | 11 | -4 | 5 | 13 | -8 | -20
Cc1csc(NC(=O)c2nc3nc(C)cc(C)n3n2)n1 | 61* | -10 | -10 | 27 | 1 | 1
Cc1cc(C)cc(Cn2ncc(Cl)c(Cl)c2=O)c1 | 117* | . | -23 | . | . | -3
Cc1cc(O)ccc1-c1ccc2nncn2c1 | . | 2 | . | . | . | -6
Cc1ccc(/C=C(\C#N)C(=O)Nc2ccccn2)o1 | 60* | -5 | -1 | -11 | -7 | -7
O=C(CC12CC3CC(CC(Br)(C3)C1)C2)Nc1nncs1 | 9 | 2 | -9 | 44 | 0 | -2
C[C@H]1CN([C@@H](C)CO)C(=O)Cc2cc(NC(=O)CCC(F)(F)F)ccc2O[C@H]1CN(C)S(=O)(=O)c1ccc(F)cc1 | . | 40* | . | 7 | -10 | -4
CCOC(=O)N(C)C[C@@H]1OCc2cnnn2CCCC(=O)N([C@H](C)CO)C[C@@H]1C | . | 3 | . | . | . | -7
COc1cccc(-c2cc3nc(-c4ccccc4)cc(N4CCC5(CC4)OCCO5)n3n2)c1 | -4 | 3 | 55* | -12 | -37 | -8
O=C(Nc1cc([N+](=O)[O-])ccc1N1CCOCC1)c1cccs1 | 8 | . | 1 | 32 | -1 | .
CCOC(=O)c1sc(=NC(=O)c2cccs2)n(C)c1C | 53* | -13 | 6 | . | 13 | -7
CN1CCN(c2oc(COc3ccc(-c4ccccc4)cc3)nc2C#N)CC1 | 2 | -2 | 77* | 0 | 8 | -7
CCOC(=O)c1c(CSc2ccccc2)n(C)c2cc(Br)c(OC)c(O)c12 | 4 | -7 | 32 | -2 | -3 | -12
COc1ccc(NC(=O)N(C)C[C@@H]2OCc3cn(nn3)CCCC(=O)N([C@@H](C)CO)C[C@H]2C)cc1 | . | 2 | . | . | . | .
O=C(C(=O)N1CCC(CNS(=O)(=O)c2ccc3ccccc3c2)CC1)c1cc2ccccc2o1 | . | . | . | . | . | -8
Cc1nn(-c2nc3ccccc3[nH]2)c(=O)c2ccccc12 | -85 | -19 | -7 | 90* | -3 | -5
CCC(COC)NC(=O)CCc1nnc(Cc2cccc(C(F)(F)F)c2)o1 (stereo not given) | 54* | 2 | -4 | -14 | -4 | 0
CC(C)(C)OC(=O)N/N=C/c1ccc(Br)cc1 | 53* | -3 | 6 | 12 | -11 | -4
O=C(Nc1ncc(S(=O)(=O)c2ccc([N+](=O)[O-])cc2)s1)c1cccnc1 | 22 | 6 | 10 | 7 | 0 | 2
